SMILES strings stand for the structures. ≈ marks a conversion by molar mass, not a printed value. Bounds are passed on as bounds.

The subject of assay [1] is Mycobacterium tuberculosis. Briefly: Antimycobacterial activity against Mycobacterium tuberculosis H37Rv assessed as inhibition of bacterial growth after 5 days by Microplate Alamar Blue Assay. To be noted: 120 h. The format is functional. For orientation: Alamar Blue is a resazurin reagent that responds to reducing activity.
The next assay deals with A549. Briefly: Cytotoxicity against human A549 assessed as inhibition of cell proliferation by MTT assay. The format is cell-based. The gist of the method: (§1)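 MTT read-out; IC50 taken as the concentration giving a 50% drop in optical density of treated cells relative to untreated cells.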
For orientation: Tetrazolium dyes change colour on reduction, which living cells bring about.

The test system of a further assay is Vero. Briefly: Cytotoxicity against African green monkey Vero cells assessed as inhibition of cell proliferation by MTT assay. The format is cell-based. To be noted: Chlorocebus sabaeus. The gist of the method:
as §1

Consider `Clc1cccc(OCCOc2ccc(-n3cccc3)cc2)c1`, for which, in assay [1], the MIC was determined as 25 µg/mL (≈ 79.7 µM).

Turning to `Oc1ccc(OCCCOc2ccc(-n3cccc3)cc2)cc1`, in assay [1], the MIC came out at 12.5 µg/mL (≈ 40.4 µM).

As to `c1ccc(OCCOc2ccc(-n3cccc3)cc2)cc1`, in assay [1], the MIC worked out at 50 µg/mL (≈ 179 µM).

In the case of `Clc1ccc(OCCOc2ccc(-n3cccc3)cc2)cc1`, the MIC in assay [1] worked out at 12.5 µg/mL (≈ 39.8 µM).

Turning to `Clc1ccccc1OCCOc1ccc(-n2cccc2)cc1`, the minimum inhibitory concentration (MIC) in assay [1] turned out to be 25 µg/mL (≈ 79.7 µM).

In the case of `Brc1ccc(OCCOc2ccc(-n3cccc3)cc2)cc1`, in assay [1], the MIC amounted to 12.5 µg/mL (≈ 34.9 µM).

Take `Brc1cccc(OCCOc2ccc(-n3cccc3)cc2)c1`: the MIC in assay [1] worked out at 25 µg/mL (≈ 69.8 µM).

Consider `Brc1ccccc1OCCOc1ccc(-n2cccc2)cc1`, for which the MIC in assay [1] was determined as 25 µg/mL (≈ 69.8 µM).

Consider `Ic1ccc(OCCOc2ccc(-n3cccc3)cc2)cc1`, for which the minimal inhibitory concentration (MIC) in assay [1] was determined as 12.5 µg/mL (≈ 30.8 µM).

`Fc1ccc(OCCOc2ccc(-n3cccc3)cc2)cc1`: in assay [1], the MIC was determined as 6.25 µg/mL (≈ 21 µM).

Consider `O=[N+]([O-])c1ccc(OCCOc2ccc(-n3cccc3)cc2)cc1`, for which the MIC in assay [1] is 50 µg/mL (≈ 154 µM).

For the compound `O=[N+]([O-])c1ccc(OCCOc2ccc(-n3cccc3)cc2)c([N+](=O)[O-])c1`, the MIC in assay [1] turned out to be 100 µg/mL (≈ 271 µM).

For the compound `N#Cc1ccc(OCCOc2ccc(-n3cccc3)cc2)cc1`, the MIC in assay [1] is 6.25 µg/mL (≈ 20.5 µM).

In the case of `O=Cc1ccc(OCCOc2ccc(-n3cccc3)cc2)cc1`, the minimal inhibitory concentration (MIC) in assay [1] was 12.5 µg/mL (≈ 40.7 µM).

Consider `COc1cc(C=O)ccc1OCCOc1ccc(-n2cccc2)cc1`, for which, in assay [1], the MIC came out at 6.25 µg/mL (≈ 18.5 µM).

With `CCOc1cc(C=O)ccc1OCCOc1ccc(-n2cccc2)cc1`, the IC50 stood at 217 µM in the assay with A549 and 211 µM with Vero. For the same compound, the MIC in assay [1] worked out at 3.12 µg/mL (≈ 8.89 µM).

As to `Cc1ccc(OCCOc2ccc(-n3cccc3)cc2)cc1`, the MIC in assay [1] is 25 µg/mL (≈ 85.2 µM).

On to `Cc1cccc(OCCOc2ccc(-n3cccc3)cc2)c1`, for which the MIC in assay [1] amounted to 25 µg/mL (≈ 85.2 µM).

On to `Cc1ccccc1OCCOc1ccc(-n2cccc2)cc1`, for which, in assay [1], the MIC came to 25 µg/mL (≈ 85.2 µM).

Regarding `Cc1cc(C)cc(OCCOc2ccc(-n3cccc3)cc2)c1`, the minimal inhibitory concentration (MIC) in assay [1] worked out at 50 µg/mL (≈ 163 µM).

For `Cc1ccc(C)c(OCCOc2ccc(-n3cccc3)cc2)c1`, the MIC in assay [1] came out at 25 µg/mL (≈ 81.3 µM).

As to `Cc1ccc(OCCOc2ccc(-n3cccc3)cc2)c(C)c1`, the MIC in assay [1] was determined as 12.5 µg/mL (≈ 40.7 µM).

Consider `Oc1ccc(OCCOc2ccc(-n3cccc3)cc2)cc1`, for which the minimal inhibitory concentration (MIC) in assay [1] is 12.5 µg/mL (≈ 42.3 µM).

Take `Oc1cccc(OCCOc2ccc(-n3cccc3)cc2)c1`: the MIC in assay [1] amounted to 6.25 µg/mL (≈ 21.2 µM).

Consider `Oc1ccccc1OCCOc1ccc(-n2cccc2)cc1`, for which the MIC in assay [1] worked out at 12.5 µg/mL (≈ 42.3 µM).

With `Oc1cc(OCCOc2ccc(-n3cccc3)cc2)ccc1Cl`, the MIC in assay [1] stood at 6.25 µg/mL (≈ 19 µM).

Turning to `Oc1cc(O)cc(OCCOc2ccc(-n3cccc3)cc2)c1`, the IC50 with A549 came out at 237 µM; in the assay with Vero, 231 µM. Besides, the minimum inhibitory concentration (MIC) in assay [1] stood at 3.12 µg/mL (≈ 10 µM).

As to `c1ccc2c(OCCOc3ccc(-n4cccc4)cc3)cccc2c1`, the IC50 came to 215 µM with A549 and 220 µM with Vero. Moreover, the minimal inhibitory concentration (MIC) in assay [1] amounted to 3.12 µg/mL (≈ 9.49 µM).

Take `c1ccc2cc(OCCOc3ccc(-n4cccc4)cc3)ccc2c1`: the half-inhibitory concentration (IC50) in the assay with A549 stood at 233 µM; with Vero, 231 µM. Moreover, the minimum inhibitory concentration (MIC) in assay [1] worked out at 3.12 µg/mL (≈ 9.49 µM).

For `c1ccn(-c2ccc(OCCOc3ccc(-n4cccc4)cc3)cc2)c1`, the MIC in assay [1] turned out to be 6.25 µg/mL (≈ 18.1 µM).

Turning to `Cc1ccc(C)n1-c1ccc(OCCOc2ccc(-n3cccc3)cc2)cc1`, in assay [1], the MIC came out at 6.25 µg/mL (≈ 16.8 µM).

In the case of `Nc1ccc(OCCOc2ccc(-n3cccc3)cc2)cc1`, in assay [1], the MIC was 100 µg/mL (≈ 340 µM).

`Nc1cccc(OCCOc2ccc(-n3cccc3)cc2)c1`: the MIC in assay [1] stood at 100 µg/mL (≈ 340 µM).

For `Nc1ccccc1OCCOc1ccc(-n2cccc2)cc1`, in assay [1], the MIC amounted to 100 µg/mL (≈ 340 µM).

Regarding `c1ccc(OCCCOc2ccc(-n3cccc3)cc2)cc1`, the MIC in assay [1] came out at 50 µg/mL (≈ 170 µM).

Take `Clc1ccc(OCCCOc2ccc(-n3cccc3)cc2)cc1`: the MIC in assay [1] was found to be 6.25 µg/mL (≈ 19.1 µM).

For the compound `Clc1cccc(OCCCOc2ccc(-n3cccc3)cc2)c1`, the minimum inhibitory concentration (MIC) in assay [1] was found to be 50 µg/mL (≈ 153 µM).

Regarding `Clc1ccccc1OCCCOc1ccc(-n2cccc2)cc1`, in assay [1], the minimum inhibitory concentration (MIC) worked out at 25 µg/mL (≈ 76.3 µM).

`Brc1ccc(OCCCOc2ccc(-n3cccc3)cc2)cc1`: in assay [1], the minimum inhibitory concentration (MIC) was found to be 6.25 µg/mL (≈ 16.8 µM).

`Brc1cccc(OCCCOc2ccc(-n3cccc3)cc2)c1`: the MIC in assay [1] amounted to 25 µg/mL (≈ 67.2 µM).

For the compound `Brc1ccccc1OCCCOc1ccc(-n2cccc2)cc1`, the minimal inhibitory concentration (MIC) in assay [1] amounted to 25 µg/mL (≈ 67.2 µM).

As to `Ic1ccc(OCCCOc2ccc(-n3cccc3)cc2)cc1`, the MIC in assay [1] was 12.5 µg/mL (≈ 29.8 µM).

In the case of `Fc1ccc(OCCCOc2ccc(-n3cccc3)cc2)cc1`, the MIC in assay [1] worked out at 6.25 µg/mL (≈ 20.1 µM).

Regarding `O=[N+]([O-])c1ccc(OCCCOc2ccc(-n3cccc3)cc2)cc1`, the MIC in assay [1] stood at 100 µg/mL (≈ 296 µM).

As for `O=[N+]([O-])c1ccc(OCCCOc2ccc(-n3cccc3)cc2)c([N+](=O)[O-])c1`, the MIC in assay [1] was determined as 100 µg/mL (≈ 261 µM).

On to `N#Cc1ccc(OCCCOc2ccc(-n3cccc3)cc2)cc1`, for which the minimal inhibitory concentration (MIC) in assay [1] was found to be 6.25 µg/mL (≈ 19.6 µM).

As for `O=Cc1ccc(OCCCOc2ccc(-n3cccc3)cc2)cc1`, the MIC in assay [1] was 12.5 µg/mL (≈ 38.9 µM).

As for `COc1cc(C=O)ccc1OCCCOc1ccc(-n2cccc2)cc1`, the IC50 in the assay on A549 was found to be 210 µM; with Vero, 212 µM. In addition, the MIC in assay [1] is 3.12 µg/mL (≈ 8.89 µM).

As to `CCOc1cc(C=O)ccc1OCCCOc1ccc(-n2cccc2)cc1`, the half-maximal inhibitory concentration (IC50) in the assay with A549 worked out at 223 µM; with Vero it was 215 µM. In assay [1], the MIC is 3.12 µg/mL (≈ 8.55 µM).

On to `Cc1ccc(OCCCOc2ccc(-n3cccc3)cc2)cc1`, for which the MIC in assay [1] amounted to 12.5 µg/mL (≈ 40.7 µM).

Regarding `Cc1cccc(OCCCOc2ccc(-n3cccc3)cc2)c1`, the MIC in assay [1] was determined as 25 µg/mL (≈ 81.3 µM).

On to `Cc1ccccc1OCCCOc1ccc(-n2cccc2)cc1`, for which the MIC in assay [1] came to 25 µg/mL (≈ 81.3 µM).

On to `Cc1cc(C)cc(OCCCOc2ccc(-n3cccc3)cc2)c1`, for which the MIC in assay [1] is 25 µg/mL (≈ 77.8 µM).

For the compound `Cc1ccc(C)c(OCCCOc2ccc(-n3cccc3)cc2)c1`, in assay [1], the MIC amounted to 25 µg/mL (≈ 77.8 µM).

With `Cc1ccc(OCCCOc2ccc(-n3cccc3)cc2)c(C)c1`, the MIC in assay [1] turned out to be 25 µg/mL (≈ 77.8 µM).

On to `Oc1cccc(OCCCOc2ccc(-n3cccc3)cc2)c1`, for which the MIC in assay [1] was 12.5 µg/mL (≈ 40.4 µM).

As to `Oc1ccccc1OCCCOc1ccc(-n2cccc2)cc1`, in assay [1], the MIC worked out at 12.5 µg/mL (≈ 40.4 µM).

`Oc1cc(OCCCOc2ccc(-n3cccc3)cc2)ccc1Cl`: the MIC in assay [1] is 6.25 µg/mL (≈ 18.2 µM).

On to `Oc1cc(O)cc(OCCCOc2ccc(-n3cccc3)cc2)c1`, for which the half-inhibitory concentration (IC50) in the assay with A549 was 227 µM; in the assay with Vero it was 220 µM. The MIC in assay [1] turned out to be 3.12 µg/mL (≈ 9.6 µM).

As for `c1ccc2c(OCCCOc3ccc(-n4cccc4)cc3)cccc2c1`, the IC50 in the assay with A549 worked out at 243 µM; in the assay on Vero, 240 µM. Moreover, in assay [1], the minimal inhibitory concentration (MIC) stood at 1.6 µg/mL (≈ 4.66 µM).

As for `c1ccc2cc(OCCCOc3ccc(-n4cccc4)cc3)ccc2c1`, the IC50 in the assay on A549 is 235 µM; in the assay with Vero, 238 µM. In addition, the MIC in assay [1] was 3.12 µg/mL (≈ 9.1 µM).

As for `c1ccn(-c2ccc(OCCCOc3ccc(-n4cccc4)cc3)cc2)c1`, the MIC in assay [1] turned out to be 6.25 µg/mL (≈ 17.4 µM).

Consider `Cc1ccc(C)n1-c1ccc(OCCCOc2ccc(-n3cccc3)cc2)cc1`, for which the IC50 in the assay on A549 turned out to be 237 µM; in the assay on Vero it was 235 µM. Also, in assay [1], the MIC came to 3.12 µg/mL (≈ 8.09 µM).

`Nc1ccc(OCCCOc2ccc(-n3cccc3)cc2)cc1`: the MIC in assay [1] was 50 µg/mL (≈ 162 µM).

Turning to `Nc1cccc(OCCCOc2ccc(-n3cccc3)cc2)c1`, the minimal inhibitory concentration (MIC) in assay [1] turned out to be 100 µg/mL (≈ 324 µM).

`Nc1ccccc1OCCCOc1ccc(-n2cccc2)cc1`: the MIC in assay [1] came out at 100 µg/mL (≈ 324 µM).

As to `NNC(=O)c1ccncc1` [ISONIAZID], the concentration for half-maximal inhibition (IC50) in the assay with A549 and in the assay on Vero was above 450 µM throughout. Moreover, the minimum inhibitory concentration (MIC) in assay [1] is 0.25 µg/mL (≈ 1.82 µM).

For the compound `Oc1cc(Cl)ccc1Oc1ccc(Cl)cc1Cl` [TRICLOSAN], the MIC in assay [1] is 10 µg/mL (≈ 34.5 µM).

By MIC is commonly meant the least concentration at which growth counts as inhibited. By IC50 is commonly meant the concentration at which inhibition is half-maximal.

For the origin of these results see ChEMBL document CHEMBL3576786, “Discovery of target based novel pyrrolyl phenoxy derivatives as antimycobacterial agents: an in silico approach” (Eur J Med Chem, 2015).
